{
  "source": "paper PMC9973464",
  "about": "(Haematologica, 2022)",
  "key": {"R/R AML patients": {"test_system": "R/R AML patients", "details": "cited from earlier work"}, "rats": {"test_system": "rats", "assay": "Pre-clinical toxicology study, daily oral gavage, rats", "format": "in vivo", "details": "daily oral gavage for 14 days to 3 months"}, "[1]": {"assay": "Phase Ib trial: plasma pharmacokinetics", "format": "in vivo, human"}, "patients with R/R AML [2]": {"test_system": "patients with R/R AML", "assay": "Phase Ib dose-escalation trial of oral mivavotinib: safety, DLT, MTD/RP2D", "format": "in vivo, human"}, "FLT3 isoforms": {"test_system": "FLT3 isoforms", "details": "evaluation of additional kinases; cited from earlier work"}, "human platelets": {"test_system": "human platelets", "assay": "In vitro platelet aggregation assay in platelet rich plasma", "format": "cell-based"}, "patients with R/R AML [3]": {"test_system": "patients with R/R AML", "assay": "Phase Ib trial: response and antileukemic activity", "format": "in vivo, human", "summary_of_the_method": "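Multicenter, open-label phase Ib dose escalation (3+3) of oral single agent given QD or BID in 28-day cycles until progression or unacceptable toxicity. Started at 60 mg QD with 20 mg increments. Response was judged by Revised IWG AML criteria, with modifications.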"}, "lymphoma patients": {"test_system": "lymphoma patients", "details": "target SYK; cited from earlier work"}, "dogs": {"test_system": "dogs", "assay": "Pre-clinical toxicology study, daily oral gavage, dogs", "format": "in vivo", "details": "daily oral gavage for 14 days to 3 months"}, "FLT3": {"biological_target": "T1, FLT3 (Homo sapiens, UniProt P36888)", "T1 sequence (P36888 610-943 limits assumed)": "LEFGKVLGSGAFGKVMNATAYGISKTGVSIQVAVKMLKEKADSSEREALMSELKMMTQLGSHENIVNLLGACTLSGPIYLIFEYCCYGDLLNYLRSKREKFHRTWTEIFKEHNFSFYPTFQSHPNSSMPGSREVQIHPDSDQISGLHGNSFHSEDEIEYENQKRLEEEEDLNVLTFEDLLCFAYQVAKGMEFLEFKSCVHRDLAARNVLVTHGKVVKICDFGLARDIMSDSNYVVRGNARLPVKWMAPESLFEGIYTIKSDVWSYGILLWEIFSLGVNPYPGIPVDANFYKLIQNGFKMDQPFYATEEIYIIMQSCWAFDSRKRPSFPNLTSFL", "assay": "Plasma inhibitory activity", "format": "cell-based", "summary_of_the_method": "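Steady-state trough plasma was drawn before dosing on Cycle 1 day 15. An FLT3-ITD-expressing AML cell line was incubated in this plasma. FLT3 phosphorylation was quantified against baseline plasma and reported as % of baseline. Drug level in the same sample was measured by mass spectrometry. Reference curve: normal donor plasma spiked with test compound, Molm-14 cells 1 h, immunoblot for pFLT3.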"}},
  "note": "Values joined by “and” are separate entries in the source; they are usually repeats but may differ in a detail not shown here. Identical values can stand only once.",
  "data": [
    {"smiles": "CCc1nc(C(N)=O)c(Nc2ccc(N3CCC(N4CCN(C)CC4)CC3)c(OC)c2)nc1NC1CCOCC1", "note": "[gilteritinib]", "values": [
      {"measurement": "median time to achieve best response", "setting": "R/R AML patients", "value": 48, "unit": "days"}
    ]},
    {"smiles": "Cn1cc(-c2nc(N[C@@H]3CCCC[C@@H]3N)c(F)c3c2C(=O)NC3)cn1", "note": "[mivavotinib]", "values": [
      {"measurement": "dose at which GI mucosal hemorrhage was present", "setting": "rats", "value": "≥ 30", "unit": "mg/kg"},
      {"measurement": "dose proportionality of plasma exposure", "setting": "[1]; dose ranges studied, 60-160 mg QD or 60-80 mg BID", "value": "generally dose proportional"},
      {"measurement": "Cmax", "setting": "[1]; human, plasma, oral, 140 mg", "value": "574 ng/mL and 1.07 µM"},
      {"measurement": "Tmax", "setting": "[1]; human, plasma, po", "value": "1 to 3", "unit": "h"},
      {"measurement": "DLT", "setting": "patients with R/R AML [2]; 60 mg BID, 8 patients", "value": "No episodes of DLT were observed"},
      {"measurement": "drug-related SAE gastric hemorrhage", "setting": "patients with R/R AML [2]; 3 patients, who received 80 mg BID", "value": 7, "unit": "%"},
      {"measurement": "maximum tolerated dose (MTD), BID dosing regimen", "setting": "patients with R/R AML [2]; BID dosing regimen", "value": 60, "unit": "mg BID"},
      {"measurement": "recommended phase II dose (RP2D)", "setting": "patients with R/R AML [2]; QD dosing regimen", "value": 140, "unit": "mg QD"},
      {"measurement": "maximum tolerated dose (MTD), QD dosing regimen", "setting": "patients with R/R AML [2]; QD dosing up to 160 mg QD, per protocol", "value": "not reached"},
      {"measurement": "on-study deaths", "setting": "patients with R/R AML [2]; after informed consent and ≤28 days after last dose", "value": 26},
      {"measurement": "patients with ≥1 TEAE assessed by the investigator as related to mivavotinib", "setting": "patients with R/R AML [2]; all 43 patients", "value": 84, "unit": "%"},
      {"measurement": "intracranial bleeding considered grade ≥3", "setting": "patients with R/R AML [2]; all doses", "value": 4, "unit": "patients"},
      {"measurement": "patients with GI tract bleeding considered grade ≥3", "setting": "patients with R/R AML [2]; all doses", "value": 7, "unit": "patients"},
      {"measurement": "patients with GI-related or central nervous system-related bleeding event leading to study discontinuation", "setting": "patients with R/R AML [2]; all doses", "value": 9, "unit": "patients"},
      {"measurement": "patients with bleeding involving the GI tract", "setting": "patients with R/R AML [2]; all doses", "value": "Thirteen"},
      {"measurement": "patients with intracranial bleeding", "setting": "patients with R/R AML [2]; all doses", "value": "Seven"},
      {"measurement": "patients who discontinued mivavotinib due to a TEAE", "setting": "patients with R/R AML [2]; all patients", "value": 67, "unit": "%"},
      {"measurement": "patients with drug-related SAE", "setting": "patients with R/R AML [2]; all patients", "value": 28, "unit": "%"},
      {"measurement": "bleeding events leading to discontinuation considered related to mivavotinib", "setting": "patients with R/R AML [2]; of 9 patients", "value": 5},
      {"measurement": "fatal grade ≥3 bleeding events", "setting": "patients with R/R AML [2]; of eleven patients with grade ≥3 bleeding events", "value": 2},
      {"measurement": "median day of occurrence of all bleeding events", "setting": "patients with R/R AML [2]; range -1 to 262", "value": 22, "unit": "days"},
      {"measurement": "activity against FLT3 isoforms", "setting": "FLT3 isoforms", "value": "1.6 to 7.6", "unit": "ng/mL"},
      {"measurement": "effect on platelet aggregation caused by adenosine diphosphate", "setting": "human platelets", "value": "prevented aggregation"},
      {"measurement": "effect on platelet aggregation caused by collagen", "setting": "human platelets; 1.07 µM mivavotinib", "value": "prevented aggregation"},
      {"measurement": "inhibition of platelet aggregation", "setting": "human platelets; 0.107 mM mivavotinib", "value": "not observed"},
      {"measurement": "effect on platelet aggregation caused by collagen", "setting": "human platelets; 10.7 mM mivavotinib, collagen (2 mg/mL)", "value": "prevented aggregation"},
      {"measurement": "reduction in marrow blast percentage, range", "setting": "patients with R/R AML [3]; 13 patients with FLT3 mutations", "value": "22.5-98.6%"},
      {"measurement": "patients with PD", "setting": "patients with R/R AML [3]; 33 response-evaluable patients", "value": 5},
      {"measurement": "patients with clinical benefit despite PD", "setting": "patients with R/R AML [3]; 33 response-evaluable patients", "value": 4},
      {"measurement": "patients with stable disease", "setting": "patients with R/R AML [3]; 33 response-evaluable patients", "value": 19},
      {"measurement": "complete responses (4 with incomplete count recovery)", "setting": "patients with R/R AML [3]; 43 patients enrolled", "value": 5},
      {"measurement": "patients with a ≥50% reduction in peripheral blast count from baseline", "setting": "patients with R/R AML [3]; BID dosing", "value": "9 of 12"},
      {"measurement": "patients with a ≥50% reduction in peripheral blast count from baseline", "setting": "patients with R/R AML [3]; QD dosing", "value": "12 of 21"},
      {"measurement": "patients with a ≥50% reduction in peripheral blast count from baseline", "setting": "patients with R/R AML [3]; across all dose levels", "value": "21 of 33"},
      {"measurement": "objective responses with incomplete count recovery (CRi)", "setting": "patients with R/R AML [3]; of 19 patients with FLT3 mutations treated at 120, 140, or 160 mg QD or BID", "value": 3},
      {"measurement": "dose identified for expansion", "setting": "lymphoma patients", "value": 100, "unit": "mg QD"},
      {"measurement": "dose at which GI mucosal hemorrhage was dose limiting", "setting": "dogs", "value": "≥ 10", "unit": "mg/kg"},
      {"measurement": "dose at which GI mucosal hemorrhage was present", "setting": "dogs", "value": "≥ 3", "unit": "mg/kg"},
      {"measurement": "in vivo FLT3 inhibition by PIA, comparison of dose levels", "setting": "FLT3; 80 mg BID, trough plasma", "value": "most effective FLT3 inhibition"},
      {"measurement": "consistent or sustained 90% FLT3 inhibition", "setting": "FLT3; 140 mg QD or 60 mg BID", "value": "neither selected RP2D, 140 mg QD or 60 mg BID, achieved a consistent or sustained 90% FLT3 inhibition"},
      {"measurement": "FLT3 inhibition", "setting": "FLT3; 140 mg QD, by Cycle 1 day 15, initial evidence", "value": "at least 90%"}
    ]}
  ]
}
